Assay results taken from ChEMBL document CHEMBL1138631, “Synthesis and amine transporter affinities of novel phenyltropane derivatives as potential positron emission tomography (PET) imaging agents” (Bioorg Med Chem Lett, 2004).
pKi: −log10 of the molar value.

Columns and labels:
[1] = biological target: Monoamine transporters; serotonin & dopamine (Rattus norvegicus) (UniProt P31652+P23977); experiment: Ratio of Ki for dopamine and serotonin transporters; type: protein assay
Outline: (§1)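 Selectivity calculated as Ki at SERT or NET divided by Ki at DAT. Ki values came from radioligand competition assays with tritiated ligands selective for each transporter in rat forebrain tissue preparations. A ratio above 1.0 means preference for DAT.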

[2] = biological target: Sodium-dependent dopamine transporter (Homo sapiens, UniProt Q01959); experiment: Inhibition of [18F]PET binding to dopamine transporter of human brain
Sodium-dependent dopamine transporter (Homo sapiens, UniProt Q01959), sequence (Q01959 whole entry): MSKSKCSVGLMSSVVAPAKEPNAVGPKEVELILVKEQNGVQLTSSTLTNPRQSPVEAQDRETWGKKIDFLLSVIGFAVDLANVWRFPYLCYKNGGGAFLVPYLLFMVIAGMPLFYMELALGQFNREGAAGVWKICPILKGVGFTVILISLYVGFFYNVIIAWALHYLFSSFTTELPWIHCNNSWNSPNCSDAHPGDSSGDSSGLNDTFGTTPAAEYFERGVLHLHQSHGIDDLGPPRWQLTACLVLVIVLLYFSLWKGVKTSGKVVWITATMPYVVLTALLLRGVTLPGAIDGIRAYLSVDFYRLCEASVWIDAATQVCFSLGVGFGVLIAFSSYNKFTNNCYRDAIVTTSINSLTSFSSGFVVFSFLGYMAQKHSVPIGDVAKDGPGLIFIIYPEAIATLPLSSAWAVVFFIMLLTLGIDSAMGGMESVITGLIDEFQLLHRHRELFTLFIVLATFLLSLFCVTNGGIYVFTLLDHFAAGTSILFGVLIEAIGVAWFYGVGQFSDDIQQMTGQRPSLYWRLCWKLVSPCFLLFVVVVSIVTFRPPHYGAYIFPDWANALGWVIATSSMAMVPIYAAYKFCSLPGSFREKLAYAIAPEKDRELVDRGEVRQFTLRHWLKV

[3] = biological target: Monoamine transporters; Norepininephrine & dopamine (Rattus norvegicus) (UniProt P23977+Q9WTR4); experiment: Ratio of Ki for dopamine and norepinephrine transporters; type: protein assay; outline: as §1
[4] = biological target: Sodium-dependent dopamine transporter (Rattus norvegicus, UniProt P23977); experiment: Displacement of [3H]CIT from dopamine transporter of rat striatal homogenate
Sodium-dependent dopamine transporter (Rattus norvegicus, UniProt P23977), sequence (P23977 whole entry): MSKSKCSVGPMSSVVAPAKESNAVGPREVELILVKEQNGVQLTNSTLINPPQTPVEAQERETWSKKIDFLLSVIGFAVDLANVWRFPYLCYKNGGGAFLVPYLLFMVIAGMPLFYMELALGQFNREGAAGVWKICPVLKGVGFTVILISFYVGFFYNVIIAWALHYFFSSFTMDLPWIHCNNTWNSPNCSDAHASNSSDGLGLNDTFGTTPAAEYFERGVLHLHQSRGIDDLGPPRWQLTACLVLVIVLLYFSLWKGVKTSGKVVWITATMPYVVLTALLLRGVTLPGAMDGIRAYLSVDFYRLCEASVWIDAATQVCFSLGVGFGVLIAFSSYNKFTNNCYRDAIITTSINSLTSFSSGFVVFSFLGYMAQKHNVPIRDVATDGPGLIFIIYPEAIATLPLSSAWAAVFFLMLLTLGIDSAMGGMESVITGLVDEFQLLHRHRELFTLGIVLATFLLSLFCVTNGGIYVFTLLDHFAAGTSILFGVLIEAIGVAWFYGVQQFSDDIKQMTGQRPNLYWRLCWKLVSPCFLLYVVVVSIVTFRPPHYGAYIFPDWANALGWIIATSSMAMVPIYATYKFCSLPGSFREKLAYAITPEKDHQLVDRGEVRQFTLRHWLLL

[5] = biological target: Norepinephrine transporter (Rattus norvegicus, UniProt Q9WTR4); experiment: Displacement of [3H]-nisoxetine from norepinephrine transporter of rat cerebral corticex homogenate
Norepinephrine transporter, sequence (Q9WTR4 whole entry): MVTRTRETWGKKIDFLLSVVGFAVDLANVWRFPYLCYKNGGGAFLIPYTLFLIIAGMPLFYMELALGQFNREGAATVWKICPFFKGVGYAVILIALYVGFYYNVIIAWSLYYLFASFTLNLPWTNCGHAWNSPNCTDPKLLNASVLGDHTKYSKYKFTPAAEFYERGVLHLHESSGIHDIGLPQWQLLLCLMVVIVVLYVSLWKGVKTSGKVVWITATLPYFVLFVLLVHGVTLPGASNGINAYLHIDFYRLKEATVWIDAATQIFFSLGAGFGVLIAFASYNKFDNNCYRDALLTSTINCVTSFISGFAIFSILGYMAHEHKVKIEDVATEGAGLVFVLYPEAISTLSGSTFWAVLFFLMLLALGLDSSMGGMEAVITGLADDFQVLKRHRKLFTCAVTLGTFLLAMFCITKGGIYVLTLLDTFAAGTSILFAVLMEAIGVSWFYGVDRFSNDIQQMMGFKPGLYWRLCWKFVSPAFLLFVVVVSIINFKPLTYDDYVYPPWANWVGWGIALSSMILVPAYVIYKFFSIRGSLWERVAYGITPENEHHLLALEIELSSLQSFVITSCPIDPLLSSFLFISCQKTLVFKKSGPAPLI
Outline: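 Competition binding in rat cerebral cortical homogenates incubated with 0.35 nM [3H]nisoxetine; Ki reported in nM.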

[6] = biological target: Sodium-dependent serotonin transporter (Rattus norvegicus, UniProt P31652); experiment: Displacement of [3H]cyanoimiprimine from serotonin transporter of rat cerebral cortical homogenate
Sodium-dependent serotonin transporter, sequence (P31652 whole entry): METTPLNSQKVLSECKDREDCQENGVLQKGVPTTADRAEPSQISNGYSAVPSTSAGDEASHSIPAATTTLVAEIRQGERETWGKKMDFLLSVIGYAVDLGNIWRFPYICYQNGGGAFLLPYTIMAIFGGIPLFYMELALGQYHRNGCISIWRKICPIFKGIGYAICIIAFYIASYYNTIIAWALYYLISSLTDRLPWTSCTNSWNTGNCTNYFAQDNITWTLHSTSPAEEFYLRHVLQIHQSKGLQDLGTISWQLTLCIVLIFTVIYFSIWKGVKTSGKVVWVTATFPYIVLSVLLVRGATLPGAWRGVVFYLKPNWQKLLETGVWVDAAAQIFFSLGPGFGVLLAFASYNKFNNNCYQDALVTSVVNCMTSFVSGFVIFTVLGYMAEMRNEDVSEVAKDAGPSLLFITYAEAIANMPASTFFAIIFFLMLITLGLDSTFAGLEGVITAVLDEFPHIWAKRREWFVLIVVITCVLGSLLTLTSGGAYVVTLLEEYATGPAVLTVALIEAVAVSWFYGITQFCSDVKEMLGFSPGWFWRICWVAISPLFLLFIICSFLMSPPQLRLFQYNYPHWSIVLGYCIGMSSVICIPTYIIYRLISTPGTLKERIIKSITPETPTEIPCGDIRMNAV
Outline: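 Rat cerebral cortical homogenates incubated with 0.71 nM [3H]cyanoimiprimine in a radioligand competition binding assay; affinity expressed as Ki in nM.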

Monoamine transporters; serotonin & dopamine (Rattus norvegicus), sequence (P23977 whole entry, looked up): as the sequence (P23977 whole entry) above
Monoamine transporters; serotonin & dopamine (Rattus norvegicus), sequence (P31652 whole entry, looked up): as the sequence (P31652 whole entry) above

Compound	Selectivity [1]	pKi [2]	Selectivity [3]	pKi [4]	pKi [5]	pKi [6]
CN1C2CCC1C(C(=O)OCCF)C(c1ccc(Br)cc1)C2 (stereo not given)	2.19	8.30	120	8.63	6.55	8.29
CN1C2CCC1C(C(=O)OCCF)C(c1ccc(I)cc1)C2 (stereo not given)	4.3	–	125	–	6.94	8.40
O=C(OCCCF)C1C2CCC(CC1c1ccc(Br)cc1)N2 (stereo not given)	0.42	8.30	12.3	9.14	8.05	9.52
COC(=O)C1C(c2ccc(Br)cc2)CC2CCC1N2CCCF (stereo not given)	10.9	–	58.9	–	–	–
CN1C2CCC1C(C(=O)NCCF)C(c1ccc(I)cc1)C2 (stereo not given)	0.69	–	> 225	7.35	< 5.00	7.51
O=C(OCCF)C1C2CCC(CC1c1ccc(I)cc1)N2 (stereo not given)	0.21	8.30	–	9.07	–	9.74
CN1C2CCC1C(C(=O)NCCF)C(c1ccc(Br)cc1)C2 (stereo not given)	1.51	–	–	7.59	–	7.41
CN1C2CCC1C(C(=O)OCCCF)C(c1ccc(Br)cc1)C2 (stereo not given)	1.5	8.30	128	8.72	6.61	8.54
COC(=O)C1C2CCC(CC1c1ccc(Br)cc1)N2 (stereo not given)	–	–	–	9.28	8.99	9.02
COC(=O)C1C(c2ccc(Br)cc2)CC2CCC1N2C (stereo not given)	0.06	–	0.02	9.52	7.82	8.31
O=C(OCCF)C1C2CCC(CC1c1ccc(Br)cc1)N2 (stereo not given)	0.42	8.30	26.7	9.24	7.82	9.62
O=C(OCCF)C1C(c2ccc(Br)cc2)CC2CCC1N2CCCF (stereo not given)	1.72	–	0.19	7.97	8.69	7.74
